The values below come from ChEMBL document CHEMBL4257555, “Small molecule cores demonstrate non-competitive inhibition of lactate dehydrogenase” (Medchemcomm, 2018).

Test [1] deals with T1, L-lactate dehydrogenase B chain (Sus scrofa, UniProt P00336). The test can be described thus: Inhibition of porcine heart LDH using pyruvate as substrate and NADH as cofactor measured after 2 hrs by stopped-flow spectrometric method. Summed up: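 Stopped-flow assay of pig heart LDH (5 nN) with 100 μM NADH and 300 μM pyruvate in 100 mM sodium phosphate pH 7.2 at 37 °C, after 2 h inhibitor preincubation at 4 °C. A340 initial rates averaged over five shots and normalised to uninhibited activity. EC50 from a four-parameter fit with min, max, EC50 and Hill coefficient refined.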
T1 sequence (P00336 whole entry): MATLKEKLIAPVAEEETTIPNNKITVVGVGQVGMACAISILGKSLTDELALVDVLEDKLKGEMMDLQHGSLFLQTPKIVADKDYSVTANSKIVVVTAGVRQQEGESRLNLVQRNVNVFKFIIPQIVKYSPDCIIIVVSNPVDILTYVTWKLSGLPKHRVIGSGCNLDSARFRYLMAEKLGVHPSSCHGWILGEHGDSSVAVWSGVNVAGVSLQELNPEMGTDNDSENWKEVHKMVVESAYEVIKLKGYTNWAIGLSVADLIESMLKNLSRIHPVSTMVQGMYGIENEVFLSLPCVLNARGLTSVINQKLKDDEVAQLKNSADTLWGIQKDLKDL

The target in test [2] is T1, L-lactate dehydrogenase B chain. Put plainly: Non-competitive inhibition of porcine heart LDH using varying levels of pyruvate as substrate and NADH as cofactor measured after 2 hrs by double reciprocal lineweaver-burk plot analysis.

Molecules are shown by their SMILES. pEC50, pKi: −log10 of the molar value.

As to `NC(=O)c1cc(O)cc(O)c1`, the negative logarithm of the EC50 (pEC50) in test [1] is 3.15. In test [2], this compound gave a negative logarithm of the Ki (pKi) of 3.45.

In the case of `CC(=O)Nc1cccc(O)c1` [METACETAMOL], the negative-log EC50 (pEC50) in test [1] was 4.11. This compound also gave a pKi in test [2] of 3.30.
